From PMC3901407 (Nature methods, 2013)

Experiments:
[1] = system: JNK activation in C22A-ZAK-transfected HEK-293T cells; experiment: Western blotting of phospho-JNK; type: cell-based, human; conditions: H2O2 1 mM, 30 min
How it was run: (§1)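 HEK-293T cells stably expressing FLAG-ZAK came from retroviral infection and hygromycin selection. They grew 24 h in DMEM/10% FBS, then were serum-starved 24 h and treated at 37 °C. Cells were sonicated in PBS with protease and phosphatase inhibitors. For blotting, 30 μg soluble lysate went on SDS-PAGE and nitrocellulose, blocked in 5% milk/TBST, with primary antibodies (1:2000, 16 h, 4 °C) and IRDye secondaries (1:10,000, 1 h). Read-out: infrared-scanned phospho-JNK, normalized.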

[2] = system: JNK activation in WT-ZAK-transfected HEK-293T cells; experiment: Western blotting of phospho-JNK; type: cell-based, human; conditions: H2O2 1 mM, 30 min
How it was run: as §1

[3] = molecular target: T1, WT-ZAK and C22A-ZAK (Homo sapiens, UniProt Q9NYL2); experiment: gel-based ABPP, HNEyne labelling in proteomes; type: binding; conditions: 10 μM HNEyne, 1 hour, HEK-293T lysate
[4] = molecular target: T1, WT-ZAK and C22A-ZAK; experiment: gel-based ABPP, HNEyne labelling in living cells; type: cell-based; conditions: 5 μM HNEyne, 1 hour, 37°C

T1 sequence (Q9NYL2 1-455 isoform Q9NYL2-2, stated change not applied): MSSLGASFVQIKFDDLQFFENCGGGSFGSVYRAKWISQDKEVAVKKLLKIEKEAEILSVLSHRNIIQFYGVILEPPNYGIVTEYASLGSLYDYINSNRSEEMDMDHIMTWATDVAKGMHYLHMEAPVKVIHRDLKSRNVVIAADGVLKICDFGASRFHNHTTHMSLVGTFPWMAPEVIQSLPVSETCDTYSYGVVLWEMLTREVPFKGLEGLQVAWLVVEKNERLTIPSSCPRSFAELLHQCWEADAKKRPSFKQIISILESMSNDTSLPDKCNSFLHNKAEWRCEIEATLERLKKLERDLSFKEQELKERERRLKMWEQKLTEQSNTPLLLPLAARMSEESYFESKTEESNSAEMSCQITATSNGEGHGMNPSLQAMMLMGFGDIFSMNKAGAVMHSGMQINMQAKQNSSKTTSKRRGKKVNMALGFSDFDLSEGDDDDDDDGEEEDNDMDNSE

SMILES	JNK activity after H2O2 [1]	JNK activity after H2O2 [2]	direct labeling of ZAK by HNEyne in vitro [3]	direct labeling of ZAK by HNEyne in living cells [4]
OO [H2O2]	stimulated JNK activity	stimulated JNK activity		
C#CCCCC(O)C=CC=O (stereo not shown) [HNEyne]			direct labeling of WT-, but not the C22A-ZAK mutant	direct labeling of WT-, but not the C22A-ZAK mutant
